This is a sample that favours compounds with a hit; in the whole collection about 1.6% have one here.
DDE Tn7 FP inh: inhibitors of Tn7 peptide binding to fibrin DD(E), primary screen, biochemical, fluorescence polarization, human fibrin, Tn7 probe; hit rate 0.13% among 370,000; FP displacement of FITC-Tn7 peptide from fibrin DD(E); 0% = median of compound wells per plate; inhibition, % at 8.3 µM;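 active = inhibition above the mean of compounds falling within the control limits plus 3 SD of them, cut at about 14% in these data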;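 also: 0% = plate median of compound wells and 100% = 10 µM Aha-Tn7 peptide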
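Also added: labelled Tn7 tracer, 0.1 µM; Assay system: human fibrin DD(E) protein; Amount: 2 µM fibrin DD(E); Schedule: 10 min compound pre-incubation, 3 h probe incubation at room temperature; Repeats: one replicate per compound; Read-out basis: percent inhibition; Measured by: fluorescence polarization of the labelled Tn7 tracer.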
MT1-MMP act inh: blockers of MT1-MMP proenzyme processing, primary screen, HT1080 RFP-PRO-GFP cells, GFP/RFP fluorescence | Matrix metalloproteinase-14 (Homo sapiens), P50281 | GFP/RFP ratio fluorescence, overnight; percent of plate control window, DMSO zero | GFP/RFP ratio change, % at 20 µM | hit rate 0.061% among 360,000 | AID 651647, 2012;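 active = GFP/RFP ratio change of at least 30% with cell ATP level not reduced by more than half and red fluorescence within 50% of control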
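Material: RFP-PRO-GFP reporter HT1080 cells. Dosing: single-point 20 µM compound, 1% DMSO. Controls: DMSO and RFP-L50D-GFP cell wells. Timing: cells overnight before dosing, compound overnight, 37 °C, 5% CO2. Measure: GFP/RFP fluorescence ratio.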
ADAM10 inh: human ADAM10 inhibitors, primary screen, biochemical, QFRET, HTS; Disintegrin and metalloproteinase domain-containing protein 10 (Homo sapiens), O14672; hit rate 0.62% among 370,000; inhibition, % at 7 µM; recombinant ADAM10, EDANS/DABCYL FRET peptide cleavage, 3 h;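 active = inhibition above a per-campaign cutoff equal to the mean of compounds falling between control-based bounds plus 3 SD, cut at about 20% in these data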;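 also: 0% = DMSO wells while the 100% control is not disclosed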
DDE Tn6 FP inh: inhibitors of Tn6 peptide binding to fibrin DD(E), primary screen, biochemical, fluorescence polarization, human fibrin, Tn6 probe; Fibrin DD(E) TRITC-Tn6 fluorescence polarization displacement; inhibition, % at 8.3 µM; hit rate 0.21% among 370,000; AID 720509, 2013;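 active = inhibition above a per-campaign cutoff: mean of compounds within control limits plus 3 SD, cut at about 15% in these data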;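 also: 0% = median of all compound wells on the plate and 100% = blocking peptide control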
ADAM17 inh: ADAM17 inhibitors, primary screen, biochemical, QFRET | Disintegrin and metalloproteinase domain-containing protein 17 (Homo sapiens), P78536 | recombinant ADAM17, EDANS/DABCYL FRET peptide cleavage | inhibition, % at 6.95 µM | hit rate 0.83% among 370,000 | AID 720648, 2013;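 active = inhibition above the mean of compounds lying between control limits plus 3 SD, set per campaign, cut at about 8.5% in these data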;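 also: 0% = DMSO-only wells as the low control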
Target sequence (P78536 215-824 limits assumed): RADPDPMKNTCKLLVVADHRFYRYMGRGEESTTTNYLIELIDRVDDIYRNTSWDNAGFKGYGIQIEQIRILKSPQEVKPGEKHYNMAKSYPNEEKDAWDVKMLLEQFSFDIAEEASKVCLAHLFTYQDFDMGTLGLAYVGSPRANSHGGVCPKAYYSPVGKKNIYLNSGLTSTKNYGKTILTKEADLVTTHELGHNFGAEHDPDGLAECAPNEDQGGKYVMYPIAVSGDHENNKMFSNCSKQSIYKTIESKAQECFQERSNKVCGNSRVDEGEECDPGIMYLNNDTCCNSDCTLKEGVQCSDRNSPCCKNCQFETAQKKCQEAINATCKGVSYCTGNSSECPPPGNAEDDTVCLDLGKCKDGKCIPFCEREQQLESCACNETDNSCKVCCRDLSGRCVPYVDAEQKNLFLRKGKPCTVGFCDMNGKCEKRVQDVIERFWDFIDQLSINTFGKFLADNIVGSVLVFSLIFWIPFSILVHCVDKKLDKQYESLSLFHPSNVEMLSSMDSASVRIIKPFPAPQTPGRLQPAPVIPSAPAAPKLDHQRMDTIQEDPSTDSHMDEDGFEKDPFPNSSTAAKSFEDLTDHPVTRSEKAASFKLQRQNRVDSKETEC
Tn6 DDE ctr: counter-screen hit for Tn6 peptide-fibrin DD(E) binding disruption; shares compounds with DDE Tn6 FP inh; TRITC-Tn6 fluorescence polarization displacement; 0% = median of compound wells, not DMSO; inhibition, % at 8.3 µM; hit rate 2% among 680; AID 720621;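 active = inhibition above the mean of test compounds lying between the control limits plus 3 SD of those, cut at about 14% in these data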;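 also: 0% = median of compound wells and 100% = wells with Aha-Tn7 blocking peptide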
DDE Tn6 confirm: inhibitors of Tn6 peptide binding to fibrin DD(E), confirmation, biochemical, fluorescence polarization, human fibrin, Tn6 probe | shares compounds with DDE Tn6 FP inh | FP displacement of TRITC-Tn6 peptide from DD(E); 0% = per-plate median of test wells | inhibition, % at 8.3 µM | hit rate 10% among 680;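 active = inhibition above the mean of compounds lying within the control limits plus 3 SD, cut at about 16% in these data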;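 also: 100% = high control wells holding a competing inhibitor peptide at 10 µM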
The depositor's hits bear a star; . = no result shown.

SMILES | DDE Tn7 FP inh | MT1-MMP act inh | ADAM10 inh | DDE Tn6 FP inh | ADAM17 inh | Tn6 DDE ctr | DDE Tn6 confirm
O=C(CSc1nnc(-c2cccs2)o1)c1ccc(F)cc1 | -4 | . | -3 | 1 | 1 | . | .
c1ccc2c(c1)CCN(C1=Nc3cccc4cccc1c34)C2 | -4 | 38 | -83 | 18* | -31 | -7 | 63*
CC(NCc1cccnc1)c1ccccc1 (configuration not stated) | 7 | 0 | 3 | 16* | 1 | 0 | 3
CC(C)(C)C(=O)Nc1ccc(S(=O)(=O)N2CCC(c3nc4ccccc4[nH]3)CC2)cc1 | -1 | 0 | -7 | 18* | 0 | -1 | -2
O=C(C1CCCN(S(=O)(=O)c2cccc3ccccc23)C1)N1CCN(Cc2ccccc2)CC1 (configuration not stated) | -1 | . | -6 | -7 | 2 | . | .
CCOC(=O)[C@]12CCCCC/C=C\1N(CCc1ccc(Cl)cc1)C(=O)[C@H]2CC(=O)N1CCSCC1 | 2 | . | 4 | 8 | 2 | . | .
Cc1cc2nc3ccc(N(C)C)cc3nc2cc1N | 3 | 4 | -2 | 33* | -1 | -9 | 65*
O=C(Nc1ccc(Br)c(C(F)(F)F)c1)[C@@H]1CC=C[C@@H]2CCN(CC3CC3)C(=O)[C@@H]21 | 7 | . | -5 | 5 | -4 | . | .
CC/C(=C\C(=O)c1ccncc1)Nc1ccc(O)cc1 | 4 | -6 | -8 | 46* | -5 | -2 | -5
COC(=O)c1ccc2c(c1)C(C)(C)C(/C=C/c1ccc(O)cc1)=[N+]2C | -28 | 86 | -56 | 64* | -42 | -44 | -25
CCOc1ccccc1CNc1ccc(O)cc1 | 4 | 17 | -9 | 3 | -1 | . | .
COCCN(C(=O)Cc1cccs1)C(C(=O)NCc1ccc(OC)cc1)c1ccc(OC)cc1 (configuration not stated) | 3 | -1 | -2 | -1 | 0 | . | .
Cc1cc(N/N=C/c2ccco2)c2ccccc2n1 | 6 | 3 | -262 | 17* | -92 | 1 | 0
Cn1c(N)c(C(=O)COC(=O)CC2CC3CCC2C3)c(=O)n(C)c1=O (configuration not stated) | 7 | 3 | -4 | 16* | 5 | 9 | 6
CCCC1CCC2(CC1)CCC2OC(=S)NCc1cccc(OC)c1 (configuration not stated) | 5 | . | 3 | -3 | -1 | . | .
COc1ccccc1CN1CC(C(=O)NCCc2ccc(C)o2)CCC1=O (configuration not stated) | 6 | -2 | -3 | 20* | 0 | 8 | 4
COc1cc([N+](=O)[O-])cc(/C=C2/SC(=S)N(Cc3ccccc3)C2=O)c1O | 1 | 4 | 2 | 56* | 2 | 0 | 34*
CCOC(=O)CC[C@@]1(C(=O)OCC)C[C@@H](CC(=O)NCCCOC)C(=O)N2CCCC=C21 | 4 | . | -3 | 8 | -3 | . | .
COc1cccc(OC)c1C(=O)NC(=S)Nc1cc(-c2nc3ccccc3[nH]2)ccc1Cl | 3 | 9 | 3 | 55* | 0 | 1 | 13
CCCCCCC/C=C(\C)[C@@H](O)[C@@H](C)C(=O)N1CCC[C@@H]1C(=O)O[C@H](C(=O)O[C@@H](C)C(=O)O)[C@@H](C)CC | 2 | . | -2 | -1 | -4 | . | .
CCC[C@@H](/C=C/C(=O)OC(C)(C)C)Sc1ccc(OC)cc1 | 0 | . | -7 | -6 | -6 | . | .
COC(=O)[C@]12C[C@H](CC(=O)NCCC(C)C)C(=O)N(Cc3ccccc3)C1=C[C@H](COCc1ccccc1)O[C@@H]2C | -2 | . | 4 | 8 | -2 | . | .
CC1CCN(C2(O)C(=O)Nc3ccc(Cl)cc32)CC1 (configuration not stated) | 5 | -4 | 5 | -12 | -3 | . | .
CCC(=O)NCCn1c(C)cc2ccccc21 | . | 5 | . | . | . | . | .
S=C(Nc1ccc(Oc2ccccc2)cc1)NC1CCCCC1 | 3 | -7 | -7 | -2 | -3 | . | .
SMILES | DDE Tn7 FP inh | MT1-MMP act inh | ADAM10 inh | DDE Tn6 FP inh | ADAM17 inh | Tn6 DDE ctr | DDE Tn6 confirm
CN(C)N1C(N)=C(C#N)C(c2ccc3c(c2)OCO3)C2=C1CCCC2=O (configuration not stated) | 6 | -4 | 5 | 15* | -3 | 0 | -3
Cc1ccc(Cl)cc1NC(=O)CN1C(=O)COc2ccc(S(=O)(=O)N3CCOCC3)cc21 | 6 | 9 | -2 | 16* | 3 | 1 | -3
O=C(O)Cn1cc(/C=C2/SC(=O)N(CC(=O)N3CCCCCC3)C2=O)c2ccccc21 | 1 | . | -4 | 15* | 0 | 2 | -1
COC(=O)CCC(=O)OC1(C)C(=O)C=C2C=C(C3CC3)N(C3CCCC3)C=C2C1=O (configuration not stated) | -7 | 1 | -15 | 20* | -5 | -6 | -9
O=C(Nc1ccncc1)c1cc(C2CCCCN2C(=O)CCc2ccccc2)on1 (configuration not stated) | -3 | -3 | -9 | 15* | -6 | 4 | -1
Cn1c(=O)[nH]c(=O)c2c1nc(NCCCn1ccnc1)n2Cc1ccc(F)cc1 | 7 | 3 | 1 | 15* | -3 | 4 | 1
COc1cccc(COC(=O)C2CCN(S(=O)(=O)c3ccc(C)cc3)CC2)c1OC | 1 | 0 | -2 | -10 | 2 | . | .
Cc1cc(Sc2nc(NC(C)(C)C)nc(N3CCOCC3)n2)nc(Cl)n1 | 0 | -3 | -1 | 17* | -1 | 5 | -1
CCn1c(CSc2n[nH]c(N)n2)nc2cc(C(=O)O)ccc21 | 9 | 24 | -12 | 29* | -4 | -6 | 22*
Cc1ccccc1N(C)C(=O)CN1CCN(c2nc(-c3ccccc3)cs2)CC1 | -3 | . | 4 | -2 | 2 | . | .
Cc1ccccc1CN1[C@@H](C)[C@H](c2ccccc2)Oc2cccc(NCC(C)C)c2S1(=O)=O | 1 | . | -3 | -5 | 0 | . | .
C[C@H](NC(=O)c1[nH]cnc1C(=O)Nc1ccccc1)C(=O)OC(C)(C)C | -5 | -1 | 3 | 1 | 1 | . | .
CCN(CC(O)CON=C1c2ccccc2-c2ccccc21)S(=O)(=O)c1ccc(Cl)cc1 (configuration not stated) | -1 | -5 | 15 | -8 | 7 | . | .
NC(=O)c1ccnc2c(O)cccc12 | 7 | 1 | 1 | -2 | -6 | . | .

Bioassay records deposited in PubChem by several laboratories.
